Data published in ChEMBL document CHEMBL1764993, “Synthesis and biological evaluation of novel irreversible serine protease inhibitors using amino acid based sulfonyl fluorides as an electrophilic trap” (Bioorg Med Chem, 2011).
The source made the active and inactive calls. The rule behind the calls is not given here.

Columns and labels:
[1] = Inhibition of chymotrypsin assessed as p-nitroaniline release measured for 15 mins using Bz-L-Tyr-pNA as a substrate by Dixon plot analysis
Method in brief: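 Ki from Dixon plots: chymotrypsin (final 0.5 µM) in sodium phosphate 0.05 M pH 7.0 with Bz-L-Tyr-pNA at 0.15–0.25 mM and inhibitor at 7.81, 15.63 or 31.25 µM (final), no preincubation. p-Nitroaniline read directly at 405 nm for 15 min; DMSO controls; quadruplicate.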

[2] = Inhibition of chymotrypsin assessed as p-nitroaniline release at 20 uM measured at every 6 mins for 15 mins using Bz-L-Tyr-pNA as a substrate
Method in brief: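 kinact: chymotrypsin mixed with inhibitor in sodium phosphate 0.05 M pH 7.0; aliquots moved into Bz-L-Tyr-pNA wells at 0–5 min, then all read at 405 nm for 15 min. Final enzyme 0.5 µM, substrate 250 µM, inhibitor 20 µM. Residual activity plotted against preincubation time.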

[3] = Inhibition of chymotrypsin assessed as p-nitroaniline release after 30 mins pre-incubated with compound for 1 hr before addition of Bz-L-Tyr-pNA as a substrate by calorimetric assay
Method in brief: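 Chymotrypsin (commercial, used as received) pre-incubated 1 h with inhibitor in DMSO in sodium phosphate 0.05 M pH 7.0; aliquot then added to Bz-L-Tyr-pNA. Final: enzyme 1.0 µM, substrate 0.25 mM; DMSO controls. p-Nitroaniline release read at 405 nm for 30 min at rt to give residual activity. Triplicate or quadruplicate.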

Papain (Carica papaya) = molecular target: T1, Papain (Carica papaya) (UniProt P00784); assay: Inhibition of papaya papain assessed as p-nitroaniline release at 2.5 uM after 1 hr pre-inhibition using Bz-L-Tyr-pNA as a substrate by calorimetric assay
T1 sequence (whole entry): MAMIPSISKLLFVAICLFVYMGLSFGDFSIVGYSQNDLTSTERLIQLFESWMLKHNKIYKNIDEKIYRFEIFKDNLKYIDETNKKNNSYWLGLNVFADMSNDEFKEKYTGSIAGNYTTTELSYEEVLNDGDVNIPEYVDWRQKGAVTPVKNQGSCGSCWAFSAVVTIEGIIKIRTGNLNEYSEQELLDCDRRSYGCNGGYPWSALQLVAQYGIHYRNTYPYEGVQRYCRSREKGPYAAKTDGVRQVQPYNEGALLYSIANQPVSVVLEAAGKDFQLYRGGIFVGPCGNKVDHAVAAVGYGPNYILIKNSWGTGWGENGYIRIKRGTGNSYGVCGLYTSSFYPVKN

O=S(=O)(F)Cc1ccccc1 [PHENYLMETHYLSULFONYLFLUORIDE]
Ki ([1]; read-out: Ki): 13 µM
Kinact [2]: 0.32 min⁻¹

CC(C)[C@@H](CS(=O)(=O)F)NC(=O)OCC1c2ccccc2-c2ccccc21
Activity [3]: Active

O=C(NCCS(=O)(=O)F)OCc1ccccc1
Activity (Papain (Carica papaya)): Active
Activity [3]: Active

O=C(N[C@@H](Cc1ccccc1)CS(=O)(=O)F)OCc1ccccc1
Activity (Papain (Carica papaya)): Active
Activity [3]: Active

CC(C)C[C@@H](CS(=O)(=O)F)NC(=O)OCc1ccccc1
Activity (Papain (Carica papaya)): Active
Activity [3]: Active

C[C@@H](CS(=O)(=O)F)NC(=O)OCc1ccccc1
Ki [1]: Not Active
Activity (Papain (Carica papaya)): Active
Activity [3]: Active
